Source: ChEMBL document CHEMBL1123678, “Octahydropyrazino[2',3':3,4]pyrido[1,2-a]indoles. A new class of potent antihypertensive agents” (1987)
The source made the active and inactive calls. The rule behind the calls is not given here.

How the values were obtained:
Rattus norvegicus [1] = assay: Antihypertensive activity was determined in cannulated spontaneously hypertensive rats(SHR) and maximum decrease of mean arterial blood pressure (MABP) at 10 mg/kg oral dose; assay type: functional, Artery
How it was run: (§1)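 Cannulated SHR given compound by gastric gavage in 0.5% methylcellulose (5 mL/kg), doses 0.1–50 mg/kg, 4–8 animals per dose, after 1-h equilibration. MABP recorded for 4 h; maximal % decrease reported with time to peak effect. Significance by two-way analysis of variance.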

Rattus norvegicus [2] = assay: Antihypertensive activity was determined in cannulated spontaneously hypertensive rats(SHR) and maximum decrease of mean arterial blood pressure (MABP) at 1 mg/kg oral dose; assay type: functional, Artery; how it was run: as §1
Rattus norvegicus [3] = assay: Antihypertensive activity was determined in cannulated spontaneously hypertensive rats(SHR) and maximum decrease of mean arterial blood pressure (MABP) at 2.5 mg/kg oral dose; assay type: functional, Artery; how it was run: as §1
Rattus norvegicus [4] = assay: Antihypertensive activity was determined in cannulated spontaneously hypertensive rats(SHR) and maximum decrease of mean arterial blood pressure (MABP) at 5 mg/kg oral dose; assay type: functional, Artery; how it was run: as §1
Rattus norvegicus [5] = assay: Vasopressor responses to epinephrine as a measure of the alpha-1-adrenoceptor blocking activity at 1 mg/kg administered orally was reported to be antagonized; assay type: functional, organism-based; set-up: dose 1 mg/kg
Rattus norvegicus [6] = assay: Antihypertensive activity was determined in cannulated spontaneously hypertensive rats(SHR) and heart rate response was reported to reduce by 10-25% after 4 hr at a peroral dose of 5 mg/kg; assay type: functional, organism-based; set-up: dose 5 mg/kg
Rattus norvegicus [7] = assay: Vasopressor responses to epinephrine as a measure of the alpha-1-adrenoceptor blocking activity at 2.5 mg/kg administered orally was reported to be reversed; assay type: functional, organism-based; set-up: dose 2.5 mg/kg
Rattus norvegicus [8] = assay: Antihypertensive activity was determined in cannulated spontaneously hypertensive rats(SHR) and heart rate response was reported to reduce by 10-25% after 4 hr at a peroral dose of 1.0 mg/kg; assay type: functional, organism-based; set-up: dose 1 mg/kg
Rattus norvegicus [9] = assay: Antihypertensive activity was determined in cannulated spontaneously hypertensive rats(SHR) and heart rate response was reported to reduce by 10-25% after 4 hr at a peroral dose of 10 mg/kg; assay type: functional, organism-based; set-up: dose 10 mg/kg
Rattus norvegicus [10] = assay: Antihypertensive activity was determined in cannulated spontaneously hypertensive rats(SHR) and heart rate response was reported to reduce by 10-25% after 4 hr at a peroral dose of 2.5 mg/kg; assay type: functional, organism-based; set-up: dose 2.5 mg/kg
Rattus norvegicus [11] = assay: Vasopressor responses to epinephrine as a measure of the alpha-1-adrenoceptor blocking activity at 10 mg/kg administered orally was reported to be reversed; assay type: functional, organism-based; set-up: dose 10 mg/kg
Rattus norvegicus [12] = assay: Antagonism of vasopressor responses to epinephrine as a measure of the alpha-1-adrenoceptor blocking activity at 5 mg/kg administered orally was reported to be reversed; assay type: functional, organism-based; set-up: dose 5 mg/kg
Rattus norvegicus [13] = assay: Antihypertensive activity was determined in cannulated spontaneously hypertensive rats(SHR) and maximum decrease of mean arterial blood pressure (MABP) at 50 mg/kg oral dose; assay type: functional, Artery; how it was run: as §1
Rattus norvegicus [14] = assay: Vasopressor responses to epinephrine as a measure of the alpha-1-adrenoceptor blocking activity at 10 mg/kg administered orally was reported to have no change; assay type: functional, organism-based; set-up: dose 10 mg/kg
Rattus norvegicus [15] = assay: Antihypertensive activity was determined in cannulated spontaneously hypertensive rats(SHR) and marked bradycardia was reported at a dose of 10 mg/kg; assay type: functional, organism-based; set-up: dose 10 mg/kg
Rattus norvegicus [16] = assay: Vasopressor responses to epinephrine as a measure of the alpha-1-adrenoceptor blocking activity at 1 mg/kg administered orally was reported to be reversed; assay type: functional, organism-based; set-up: dose 1 mg/kg
Rattus norvegicus [17] = assay: Antihypertensive activity was determined in cannulated spontaneously hypertensive rats(SHR) and heart rate response was reported to be reduce by 10-25% after 4 hr at a dose of 50 mg/kg; assay type: functional, organism-based; set-up: dose 50 mg/kg
Rattus norvegicus [18] = assay: Antihypertensive activity was determined in cannulated spontaneously hypertensive rats(SHR) and maximum decrease of mean arterial blood pressure (MABP) at 25 mg/kg oral dose; assay type: functional, Artery; how it was run: as §1
Rattus norvegicus [19] = assay: Antihypertensive activity was determined in cannulated spontaneously hypertensive rats(SHR) and marked bradycardia was reported at a dose of 50 mg/kg; assay type: functional, organism-based; set-up: dose 50 mg/kg
Rattus norvegicus [20] = assay: Vasopressor responses to epinephrine as a measure of the alpha-1-adrenoceptor blocking activity at 25 mg/kg administered orally was reported to have no change; assay type: functional, organism-based; set-up: dose 25 mg/kg
Rattus norvegicus [21] = assay: Vasopressor responses to epinephrine as a measure of the alpha-1-adrenoceptor blocking activity at 50 mg/kg administered orally was reported to be antagonized; assay type: functional, organism-based; set-up: dose 50 mg/kg
Rattus norvegicus [22] = assay: Vasopressor responses to epinephrine as a measure of the alpha-1-adrenoceptor blocking activity at 10 mg/kg administered orally was reported to be antagonized; assay type: functional, organism-based; set-up: dose 10 mg/kg

`Br.CCCN1CCN(CCC)C2c3c(C)c4ccccc4n3CCC21` (centres undefined) was tested, and the “Decrease in MABP” value (Rattus norvegicus [1]) was 18%, the “Decrease in MABP” value (Rattus norvegicus [2]) was 13% and the “Decrease in MABP” value (Rattus norvegicus [3]) was 16%. For the same compound, the “Decrease in MABP” value (Rattus norvegicus [4]) was 12%, the Activity (Rattus norvegicus [5]) was “Antagonism reversed” and the HR (Rattus norvegicus [6]) was “Heart rate response was reported to reduce by 10-25% after 4 hr at a peroral dose of 1.0 mg/kg”. The Activity (Rattus norvegicus [7]) was “Antagonism reversed”, the HR (Rattus norvegicus [8]) was “Heart rate response was reported to reduce by 10-25% after 4 hr at a peroral dose of 1.0 mg/kg” and the HR (Rattus norvegicus [9]) was “Heart rate response was reported to reduce by 10-25% after 4 hr at a peroral dose of 1.0 mg/kg”. For the same compound, the HR (Rattus norvegicus [10]) was “Heart rate response was reported to reduce by 10-25% after 4 hr at a peroral dose of 1.0 mg/kg”, the Activity (Rattus norvegicus [11]) was “Antagonism reversed” and the Activity (Rattus norvegicus [12]) was “Antagonism reversed”.
Work on `CCN1CCN(C(C)C)C2CCn3c(c(C)c4cc(Br)ccc43)C21.Cl.Cl` (centres undefined) yielded a Decrease in MABP (Rattus norvegicus [13]) of 20%.
In the case of `Cc1c2n(c3ccccc13)CCC1C2NCCN1CCOc1ccccc1` (centres undefined), the “Decrease in MABP” value (Rattus norvegicus [1]) was 7% and the Activity (Rattus norvegicus [14]) was “inactive”.
For `Br.CCCN1CCN(C(C)C)C2CCn3c(c(C)c4ccccc43)C21` (centres undefined), the “Decrease in MABP” value (Rattus norvegicus [1]) was 40%, the “Decrease in MABP” value (Rattus norvegicus [2]) was 19% and the “Decrease in MABP” value (Rattus norvegicus [3]) was 25%. The HR (Rattus norvegicus [15]) was “Heart rate response was reported to reduce by 10-25% after 4 hr at a peroral dose of 1.0 mg/kg”, the Activity (Rattus norvegicus [16]) was “Vasopressor response reversed” and the Activity (Rattus norvegicus [7]) was “Vasopressor response reversed”. For the same compound, the Activity (Rattus norvegicus [11]) was “Vasopressor response reversed”.
In the case of `CCN1CCN(CC)[C@H]2c3c(C)c4ccccc4n3CC[C@H]21.Cl.Cl`, the “Decrease in MABP” value (Rattus norvegicus [13]) was 25% and the HR (Rattus norvegicus [17]) was “Heart rate response was reported to be reduce by 10-25% after 4 hr at a dose of 25 mg/kg”.
With `Cc1c2n(c3ccccc13)CCC1C2N(C)CCN1C.Cl.Cl` (centres undefined) the “Decrease in MABP” value (Rattus norvegicus [13]) was 12%.
`Br.Br.CCN1CCNC2c3c(C)c4ccccc4n3CCC21` (centres undefined) was tested, and the “Decrease in MABP” value (Rattus norvegicus [1]) was 23%, the “Decrease in MABP” value (Rattus norvegicus [18]) was 26% and the “Decrease in MABP” value (Rattus norvegicus [13]) was 31%. For the same compound, the HR (Rattus norvegicus [19]) was “Heart rate response was reported to reduce by 10-25% after 4 hr at a peroral dose of 25 mg/kg”, the Activity (Rattus norvegicus [20]) was “inactive” and the Activity (Rattus norvegicus [21]) was “Vasopressor response antagonized”. For the same compound, the Activity (Rattus norvegicus [14]) was “inactive”.
`Cc1c2n(c3ccccc13)CCC1C2N(C)CCN1C` (centres undefined) was tested, and the HR (Rattus norvegicus [6]) was “Heart rate response was reported to reduce by 10-25% after 4 hr at a peroral dose of 10 mg/kg”, the Activity (Rattus norvegicus [21]) was “Vasopressor response antagonized” and the HR (Rattus norvegicus [17]) was “Heart rate response was reported to be reduce by 10-25% after 4 hr at a dose of 50 mg/kg”. For the same compound, the HR (Rattus norvegicus [9]) was “Heart rate response was reported to reduce by 10-25% after 4 hr at a peroral dose of 10 mg/kg” and the Activity (Rattus norvegicus [11]) was “Vasopressor response reversed”.
In the case of `Cc1c2n(c3ccccc13)CCC1C2NCCN1C(C)C.Cl.Cl` (centres undefined), the “Decrease in MABP” value (Rattus norvegicus [1]) was 12% and the Activity (Rattus norvegicus [22]) was “Vasopressor response antagonized”.
